Measured values: ChEMBL document CHEMBL2311435, “Development of 18F-labeled picolinamide probes for PET imaging of malignant melanoma” (J Med Chem, 2013)

Tests used:
Stomach [1] = experiment: Biodistribution in stomach of C57BL/6 mouse xenografted with mouse B16F10 cells at 3.7 MBq, iv after 1 hr by gamma-scintillation counting analysis; format: ADME, organism-based, B16-F10; settings: in vivo
How it was run: (§1)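 1.0 × 10^6 B16F10 cells in PBS injected subcutaneously into the right shoulder of C57BL/6 mice, grown to 0.5 cm (~10 day). Tail-vein injection of about 3.7 MBq (100 μCi) 18F probe in PBS (0.1 M, pH 7.4). Killed at 1.0 or 2.0 h p.i. (n = 4 per group). Tissues excised, weighed and gamma-counted; uptake expressed as %ID/g, mean ± SD.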

Spleen = experiment: Biodistribution in spleen of C57BL/6 mouse xenografted with mouse B16F10 cells at 3.7 MBq, iv after 1 hr by gamma-scintillation counting analysis; format: ADME, organism-based, B16-F10; settings: in vivo; how it was run: as §1
Liver [2] = experiment: Biodistribution in liver of C57BL/6 mouse xenografted with mouse B16F10 cells at 3.7 MBq, iv after 1 hr by gamma-scintillation counting analysis; format: ADME, organism-based, B16-F10; settings: in vivo; how it was run: as §1
Mus musculus [3] = experiment: Biodistribution in lungs of C57BL/6 mouse xenografted with mouse B16F10 cells at 3.7 MBq, iv after 1 hr by gamma-scintillation counting analysis; format: ADME, organism-based, Lung, B16-F10; settings: in vivo; how it was run: as §1
Heart [4] = experiment: Biodistribution in heart of C57BL/6 mouse xenografted with mouse B16F10 cells at 3.7 MBq, iv after 1 hr by gamma-scintillation counting analysis; format: ADME, organism-based, B16-F10; settings: in vivo; how it was run: as §1
[5] = Drug uptake in tumor of C57BL/6 mouse xenografted with mouse B16F10 cells at 3.7 MBq, iv after 5 mins by PET imaging analysis; format: ADME, organism-based, Neoplasm, B16-F10; settings: in vivo
How it was run: (§2)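 Dynamic small-animal PET in B16F10 tumor-bearing mice (n = 4) after tail-vein injection of ~3.7 MBq (100 μCi). Scanning began ~2.0 min post-injection and ran 35 min (6×20 s, 8×60 s, 10×150 s; 24 frames). ROI counts converted to %ID/g assuming 1 g/ml tissue density. No attenuation correction.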

Mus musculus [6] = experiment: Biodistribution in tumor of C57BL/6 mouse xenografted with mouse B16F10 cells at 3.7 MBq, iv after 1 hr by gamma-scintillation counting analysis; format: ADME, organism-based, Neoplasm, B16-F10; settings: in vivo; how it was run: as §1
Blood = experiment: Biodistribution in blood of C57BL/6 mouse xenografted with mouse B16F10 cells at 3.7 MBq, iv after 1 hr by gamma-scintillation counting analysis; format: ADME, organism-based, B16-F10; settings: in vivo; how it was run: as §1
[7] = Drug uptake in tumor of C57BL/6 mouse xenografted with mouse B16F10 cells at 3.7 MBq, iv after 1 hr by PET imaging analysis; format: ADME, organism-based, Neoplasm, B16-F10; settings: in vivo
How it was run: (§3)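 Static small-animal PET at 0.5, 1 and 2 h after tail-vein injection of ~3.7 MBq (100 μCi) into B16F10-bearing C57BL/6 mice (n = 4 per probe). Isoflurane anesthesia, 5% induction and 2% maintenance in O2. Decay-corrected images. ROI-derived %ID/g assumes 1 g/ml density, without attenuation correction. Mean ± SD.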

[8] = Drug uptake in tumor of C57BL/6 mouse xenografted with mouse B16F10 cells at 3.7 MBq, iv after 0.5 hrs by PET imaging analysis; format: ADME, organism-based, Neoplasm, B16-F10; settings: in vivo; how it was run: as §3
Kidney [9] = experiment: Drug uptake in kidney of C57BL/6 mouse xenografted with mouse B16F10 cells at 3.7 MBq, iv after 5 mins by PET imaging analysis; format: ADME, organism-based, B16-F10; settings: in vivo; how it was run: as §2
Kidney [10] = experiment: Drug uptake in kidney of C57BL/6 mouse xenografted with mouse B16F10 cells at 3.7 MBq, iv after 35 mins by PET imaging analysis; format: ADME, organism-based, B16-F10; settings: in vivo; how it was run: as §2
[11] = Drug uptake in tumor of C57BL/6 mouse xenografted with mouse B16F10 cells at 3.7 MBq, iv after 35 mins by PET imaging analysis; format: ADME, organism-based, Neoplasm, B16-F10; settings: in vivo; how it was run: as §2
Nucleic Acid [12] = experiment: Ratio of drug uptake in tumor to muscle of C57BL/6 mouse xenografted with mouse B16F10 cells at 3.7 MBq, iv after 2 hrs by gamma-scintillation counting analysis; format: ADME, organism-based, B16-F10; settings: in vivo
How it was run: (§4)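 Same subcutaneous B16F10 model and tail-vein dose of about 3.7 MBq (100 μCi), n = 4 per group. Dissection at 1 or 2 h p.i. Gamma-counter %ID/g of tumor divided by that of blood, lung, liver or muscle, given as mean ± SD.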

Nucleic Acid [13] = experiment: Ratio of drug uptake in tumor to liver of C57BL/6 mouse xenografted with mouse B16F10 cells at 3.7 MBq, iv after 2 hrs by gamma-scintillation counting analysis; format: ADME, organism-based, B16-F10; settings: in vivo; how it was run: as §4
Nucleic Acid [14] = experiment: Ratio of drug uptake in tumor to lungs of C57BL/6 mouse xenografted with mouse B16F10 cells at 3.7 MBq, iv after 2 hrs by gamma-scintillation counting analysis; format: ADME, organism-based, B16-F10; settings: in vivo; how it was run: as §4
Nucleic Acid [15] = experiment: Ratio of drug uptake in tumor to blood of C57BL/6 mouse xenografted with mouse B16F10 cells at 3.7 MBq, iv after 2 hrs by gamma-scintillation counting analysis; format: ADME, organism-based, B16-F10; settings: tumour; how it was run: as §4
Nucleic Acid [16] = experiment: Ratio of drug uptake in tumor to liver of C57BL/6 mouse xenografted with mouse B16F10 cells at 3.7 MBq, iv after 1 hr by gamma-scintillation counting analysis; format: ADME, organism-based, B16-F10; settings: in vivo; how it was run: as §4
Nucleic Acid [17] = experiment: Ratio of drug uptake in tumor to lungs of C57BL/6 mouse xenografted with mouse B16F10 cells at 3.7 MBq, iv after 1 hr by gamma-scintillation counting analysis; format: ADME, organism-based, B16-F10; settings: in vivo; how it was run: as §4
Muscle tissue = experiment: Biodistribution in muscle of C57BL/6 mouse xenografted with mouse B16F10 cells at 3.7 MBq, iv after 2 hrs by gamma-scintillation counting analysis; format: ADME, organism-based, B16-F10; settings: in vivo; how it was run: as §1
Zone of skin = experiment: Biodistribution in skin of C57BL/6 mouse xenografted with mouse B16F10 cells at 3.7 MBq, iv after 2 hrs by gamma-scintillation counting analysis; format: ADME, organism-based, B16-F10; settings: in vivo; how it was run: as §1
Brain = experiment: Biodistribution in brain of C57BL/6 mouse xenografted with mouse B16F10 cells at 3.7 MBq, iv after 2 hrs by gamma-scintillation counting analysis; format: ADME, organism-based, B16-F10; settings: in vivo; how it was run: as §1
Stomach [18] = experiment: Biodistribution in stomach of C57BL/6 mouse xenografted with mouse B16F10 cells at 3.7 MBq, iv after 2 hrs by gamma-scintillation counting analysis; format: ADME, organism-based, B16-F10; settings: in vivo; how it was run: as §1
Liver [19] = experiment: Biodistribution in liver of C57BL/6 mouse xenografted with mouse B16F10 cells at 3.7 MBq, iv after 2 hrs by gamma-scintillation counting analysis; format: ADME, organism-based, B16-F10; settings: in vivo; how it was run: as §1
Mus musculus [20] = experiment: Biodistribution in lungs of C57BL/6 mouse xenografted with mouse B16F10 cells at 3.7 MBq, iv after 2 hrs by gamma-scintillation counting analysis; format: ADME, organism-based, Lung, B16-F10; settings: in vivo; how it was run: as §1
Heart [21] = experiment: Biodistribution in heart of C57BL/6 mouse xenografted with mouse B16F10 cells at 3.7 MBq, iv after 2 hrs by gamma-scintillation counting analysis; format: ADME, organism-based, B16-F10; settings: in vivo; how it was run: as §1
Mus musculus [22] = experiment: Biodistribution in tumor of C57BL/6 mouse xenografted with mouse B16F10 cells at 3.7 MBq, iv after 2 hrs by gamma-scintillation counting analysis; format: ADME, organism-based, Neoplasm, B16-F10; settings: in vivo; how it was run: as §1
Bone = experiment: Biodistribution in bone of C57BL/6 mouse xenografted with mouse B16F10 cells at 3.7 MBq, iv after 1 hr by gamma-scintillation counting analysis; format: ADME, organism-based, Bone element, B16-F10; settings: in vivo; how it was run: as §1
Mus musculus [23] = experiment: Biodistribution in eye of C57BL/6 mouse xenografted with mouse B16F10 cells at 3.7 MBq, iv after 1 hr by gamma-scintillation counting analysis; format: ADME, organism-based, B16-F10; settings: in vivo; how it was run: as §1
Kidney [24] = experiment: Biodistribution in kidney of C57BL/6 mouse xenografted with mouse B16F10 cells at 3.7 MBq, iv after 1 hr by gamma-scintillation counting analysis; format: ADME, organism-based, B16-F10; settings: in vivo; how it was run: as §1

## CCN(CC)CCNC(=O)c1ccc([18F])cn1
Stomach [1]
  Drug uptake: 4.26 % ID/g
Spleen
  Drug uptake: 1.78 % ID/g
Liver [2]
  Drug uptake: 4.71 % ID/g
Mus musculus [3]
  Drug uptake: 1.58 % ID/g
Heart [4]
  Drug uptake: 1.17 % ID/g
[5]
  Drug uptake: 5.28 % ID/g
Mus musculus [6]
  Drug uptake: 15.2 % ID/g
Blood
  Drug uptake: 0.42 % ID/g
[7]
  Drug uptake: 16.61 % ID/g
[8]
  Drug uptake: 12.74 % ID/g
Kidney [9]
  Drug uptake: 24.91 % ID/g
Kidney [10]
  Drug uptake: 9.44 % ID/g
[11]
  Drug uptake: 10.52 % ID/g
Nucleic Acid [12]
  Ratio: 36.79
Nucleic Acid [13]
  Ratio: 5.14
Nucleic Acid [14]
  Ratio: 24.92
Nucleic Acid [15]
  Ratio: 88.25
Nucleic Acid [16]
  Ratio: 3.79
Nucleic Acid [17]
  Ratio: 9.94
Muscle tissue
  Drug uptake: 0.41 % ID/g
Zone of skin
  Drug uptake: 0.68 % ID/g
Brain
  Drug uptake: 0.42 % ID/g
Stomach [18]
  Drug uptake: 1.47 % ID/g
Liver [19]
  Drug uptake: 3.32 % ID/g
Mus musculus [20]
  Drug uptake: 0.69 % ID/g
Heart [21]
  Drug uptake: 0.59 % ID/g
Mus musculus [22]
  Drug uptake: 16.97 % ID/g
Bone
  Drug uptake: 2.4 % ID/g
Mus musculus [23]
  Drug uptake: 37.47 % ID/g
Kidney [24]
  Drug uptake: 3.32 % ID/g
